How the values were obtained:
[1] = tested on: Staphylococcus aureus; test: Antibacterial activity against Staphylococcus aureus after 18 hrs by broth microdilution method; assay type: functional
In short: (§1)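 Broth microdilution per CLSI, using ATCC standard strains. Final compound concentrations ran from 0.125 to 256 μg/mL. Plates were incubated at 37 °C for 18 h. MIC was taken as the lowest concentration preventing visible bacterial growth. Levofloxacin served as the positive control.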

[2] = tested on: Human immunodeficiency virus 1; test: Antiviral activity against VSV pseudotyped HIV1 infected in SupT1 cells after 48 hrs by luciferase reporter gene assay; assay type: functional, cell-based; settings: Human immunodeficiency virus 1, SUP-T1, 48 h
In short: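 VSV-G pseudotyped HIV-1 produced by cotransfecting 293T cells (2 × 10^5/mL) with 0.6 μg pNL-Luc-E and 0.4 μg pHIT/G. Supernatant harvested after 48 h, 0.45 μm filtered, and capsid quantified by p24 antigen-capture ELISA. SupT1 cells infected at MOI 1 with or without compound, 37 °C, 48 h. Inhibition read by firefly luciferase. Efavirenz positive control.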

[3] = tested on: Escherichia coli; test: Antibacterial activity against Escherichia coli after 18 hrs by broth microdilution method; assay type: functional; in short: as §1

Compound | MIC [1] | IC50 [2] | MIC [3]
COc1cc(OC)c2c(c1Cl)O[C@@]1(C(=O)C=C(NCCC(C)C)C[C@H]1C)C2=O | > 64 µg/mL | 33.2 µM | > 64 µg/mL
CN1C(=O)c2c3c(cc4cccc1c24)C(C)(C)NC3=O | > 64 µg/mL | 12.6 µM | > 64 µg/mL
COC1=CC(=O)C[C@@H](C)[C@]12Oc1c(Cl)c(OC)cc(OC)c1C2=O [GRISEOFULVIN] | > 64 µg/mL | 87.1 µM | > 64 µg/mL
COc1cc(O)c2c(=O)c3c(C)cc(O)cc3oc2c1 | > 64 µg/mL | 79.4 µM | > 64 µg/mL
CC(=O)[C@@]1(O)C(=O)N2C(C)(C)[C@@H]3Cc4cccc5c4[C@@]4(O[C@@]1(O)[C@@]2(O)[C@H]34)C(=O)N5 | > 64 µg/mL | 70.1 µM | > 64 µg/mL
Cc1cc(=O)n2c(n1)-c1c(cc3cccc4c3c1C(=O)N4)C2(C)C | > 64 µg/mL | 20.5 µM | > 64 µg/mL
Cc1cc(=O)n2c(n1)-c1c(cc3cccc4c3c1C(=O)N4C)C2(C)C | > 64 µg/mL | 77.9 µM | > 64 µg/mL
COc1ccc2c3c1C(=O)CC(C)(C)N3C(=O)[C@]21C[C@]2([N+](=O)[O-])CN3CCC[C@H]3C[C@@H]2C1(C)C | > 64 µg/mL | 57.7 µM | > 64 µg/mL
COC1=CC(=O)C[C@@H](C)[C@]12Oc1cc(OC)cc(OC)c1C2=O | > 64 µg/mL | 89.7 µM | > 64 µg/mL

Reference: ChEMBL document CHEMBL4038266, “Griseofulvin Derivative and Indole Alkaloids from Penicillium griseofulvum CPCC 400528” (J Nat Prod, 2017)
